We go through two compounds from ChEMBL document CHEMBL4257448, “Deciphering the origins of molecular toxicity of combretastatin A4 and its glycoconjugates: interactions with major drug transporters and their safety profiles in vitro and in vivo” (Medchemcomm, 2017).

Converted amounts (≈) assume the structure as drawn.

Data set [1] deals with T1, Solute carrier organic anion transporter family member 2B1 (Homo sapiens, UniProt O94956).
T1 sequence (O94956 whole entry): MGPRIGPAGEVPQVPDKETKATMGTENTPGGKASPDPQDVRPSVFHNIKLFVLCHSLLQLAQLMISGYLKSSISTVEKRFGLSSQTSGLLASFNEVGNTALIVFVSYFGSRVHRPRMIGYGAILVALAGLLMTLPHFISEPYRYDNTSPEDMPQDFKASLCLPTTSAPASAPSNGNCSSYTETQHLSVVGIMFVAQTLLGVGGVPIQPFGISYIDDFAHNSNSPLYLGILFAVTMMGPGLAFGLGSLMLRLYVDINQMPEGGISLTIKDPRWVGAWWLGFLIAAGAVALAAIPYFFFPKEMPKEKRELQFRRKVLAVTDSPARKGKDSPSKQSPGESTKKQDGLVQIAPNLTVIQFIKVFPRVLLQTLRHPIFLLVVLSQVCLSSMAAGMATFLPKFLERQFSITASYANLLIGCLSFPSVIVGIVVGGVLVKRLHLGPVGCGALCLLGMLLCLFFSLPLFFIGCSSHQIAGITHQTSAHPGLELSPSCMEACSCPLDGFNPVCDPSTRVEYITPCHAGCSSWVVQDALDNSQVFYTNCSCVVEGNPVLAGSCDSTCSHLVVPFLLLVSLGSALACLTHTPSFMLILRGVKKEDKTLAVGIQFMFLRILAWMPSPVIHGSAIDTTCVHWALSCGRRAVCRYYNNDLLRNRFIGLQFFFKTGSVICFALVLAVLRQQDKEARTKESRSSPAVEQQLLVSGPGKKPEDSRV
Description: Substrate activity at human OATP2B1 expressed in HEK293 cells assessed as compound uptake by HPLC-UV method relative to control. In kind it is ADME, cell-based.

The test system of another data set is Mus musculus. Put plainly: Ratio of compound MTD to CA4 MTD in ip dosed DBA/2 mouse assessed as reduction in 15% body weight administered as daily dose for 3 days. Format: ADME, organism-based. Conditions: in vivo, 72 h; call rule not given here.
The test system of another data set is HT-29. Put plainly: […] for human HT-29 cells assessed as reduction in cell viability after 72 hrs by MTT assay. In kind it is functional. The essentials: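 HT29 cells were cultured in RPMI-1640 with glutamine and 10% FBS, seeded at 2000–7500 cells/well, and exposed for 72 h to drug in DMSO (final DMSO <0.1%). MTT was added at 0.83 mg mL−1 final and incubated overnight, then cells were lysed in SDS/HCl and read at 570 nm. Survival was expressed as percent of drug-free control; five replicate wells.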
(In general: Tetrazolium dyes change colour on reduction, which living cells bring about.)

The target of data set [2] is T1, Solute carrier organic anion transporter family member 2B1. Put plainly: Inhibition of human OATP2B1 expressed in HEK293 cells assessed as DBF uptake after 5 mins by fluorescence assay. In kind it is cell-based. Conditions: for inhibition (INH): human, hek293, 5 min. The procedure, abridged:
(§1)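 Stably transfected HEK293 cells (human OAT1, OAT3, OCT1, OCT2, OATP1B3, OATP2B1) and mock cells were assayed 16 h after seeding in HEPES uptake buffer, pH 7.2, with fluorescent probe ± compound. Incubation was 5 min for OAT1/3 and OATPs, and 10 min for OCT1/2. Reference inhibitors were probenecid (OATs), quinine (OCTs) and rifampicin (OATPs). Uptake was stopped with ice-cold PBS and cells were lysed in Tris/Triton. Fluorescence was normalised to BCA protein; triplicates, repeated 2–3 times.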

Data set [3] in a line: Ratio of CA4 aqueous solubility to test compound aqueous solubility. In kind it is physicochemical. Conditions: buffer.
In data set [4] the target is T1, Solute carrier organic anion transporter family member 2B1. Put plainly: Substrate activity at human OATP2B1 expressed in HEK293 cells assessed as compound uptake in presence of OATP2B1 inhibitor rifampicin by HPLC-UV method. In kind it is ADME, cell-based.
Data set [5] can be described thus: Aqueous solubility of the compound after 1 hrs by HPLC-UV method. In kind it is physicochemical. Conditions: deionized water. The procedure, abridged:
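Shaken in tubes at 25 °C for 1 h, protected from light, then filtered through 0.2 μm filters; filtrate diluted in deionized water and quantified by reversed-phase HPLC-UV (C18 column, room temperature, methanol/water 70:30 v/v, 1.0 mL min−1).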

Data set [6] in a line: Drug uptake in mock transfected HEK293 cells in presence of OATP2B1 inhibitor rifampicin by HPLC-UV method. Format: ADME, cell-based. Conditions: human.
The target of data set [7] is T2, Solute carrier family 22 member 1 (Homo sapiens, UniProt O15245).
T2 sequence (O15245 whole entry): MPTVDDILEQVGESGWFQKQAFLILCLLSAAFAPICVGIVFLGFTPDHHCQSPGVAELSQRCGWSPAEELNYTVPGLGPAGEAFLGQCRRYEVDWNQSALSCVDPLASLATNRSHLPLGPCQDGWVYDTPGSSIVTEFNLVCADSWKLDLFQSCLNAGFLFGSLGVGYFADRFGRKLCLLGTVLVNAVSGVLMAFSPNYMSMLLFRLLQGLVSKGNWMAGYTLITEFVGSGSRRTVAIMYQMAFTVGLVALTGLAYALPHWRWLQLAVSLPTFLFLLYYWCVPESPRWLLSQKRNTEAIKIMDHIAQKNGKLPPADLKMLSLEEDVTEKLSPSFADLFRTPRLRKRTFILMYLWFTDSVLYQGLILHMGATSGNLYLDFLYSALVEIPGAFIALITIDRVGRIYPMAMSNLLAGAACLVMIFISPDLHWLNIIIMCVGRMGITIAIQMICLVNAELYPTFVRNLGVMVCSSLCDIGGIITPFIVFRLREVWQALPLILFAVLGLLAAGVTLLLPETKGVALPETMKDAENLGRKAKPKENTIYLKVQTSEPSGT
Description: Inhibition of human OCT1 expressed in HEK293 cells assessed as Asp+ uptake after 10 mins by fluorescence assay. Format: cell-based. Conditions: for inhibition (INH): human, hek293, 10 min. The procedure, abridged: as §1

Data set [8] is described as follows: Drug uptake in mock transfected HEK293 cells by HPLC-UV assay. In kind it is ADME, cell-based. The note with it: human.

As a reminder, the IC50 is the concentration that inhibits the measured activity by half. Usually solubility stands for the dissolved amount per volume that the medium holds. Low readings indicate a poorly soluble substance, high ones a readily soluble substance. In the case of `COc1ccc(/C=C\c2cc(OC)c(OC)c(OC)c2)cc1O[C@@H]1O[C@H](CO)[C@@H](O)[C@H](O)[C@H]1O`, the results for the Drug uptake in [1], in data set [4] and in [6] were 60%, “Active” and “Active”, respectively. Also, the results for the Ratio (in the data set with Mus musculus; in data set [3]) were 16 and 610, respectively. In addition, in the data set with HT-29, the “Ratio IC50” value amounted to 9.59. For the same compound, the half-inhibitory concentration (IC50) in data set [2] and in data set [7] was > 200 µM in each case. Moreover, the “inhibition (INH)” value in data set [2] and in [7] was “Dose-dependent effect” throughout. The compound further registered a solubility at 1 h in [5] of 1830 µg/mL (≈ 3820 µM).

With `COc1ccc(/C=C\c2cc(OC)c(OC)c(OC)c2)cc1O` [COMBRETASTATIN A4], in [2], the IC50 stood at 12.3 µM and the “inhibition (INH)” value is listed as “Dose-dependent effect”. In data set [8], the Drug uptake result is listed as “Active”. Moreover, the solubility at 1 h in data set [5] worked out at 3 µg/mL (≈ 9.48 µM). Moreover, in data set [7], the IC50 is > 200 µM and the “inhibition (INH)” value was “Dose-dependent effect”.
